Rows were chosen to be rich in hits. Some 0.74% of all compounds tested hit in one or more screens of this group.
RGS8-Gao reg – human RGS8-Galphao interaction regulation; P09471; multiplexed bead flow cytometry, RGS8-Galphao binding; actives lie on both sides; response (percent of control binding), % at 10 µM; 220,000 tested, 0.34% active; AID 1423; in the data active = response below about 60% or above about 140%; inactive = in between;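 also: Galphao activated as the GDP aluminium fluoride complex binding bead-coupled RGS8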
RGS4-Gao reg – human RGS4-Galphao interaction regulation; P09471; Multiplexed bead flow cytometry, RGS4-Galphao binding; actives lie on both sides; binding response (% of control), % at 10 µM; 220,000 tested, 0.33% active; in the data active = binding response below about 49% or above about 150%; inactive = in between;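 also: fluorescent Galphao activated with aluminum fluoride binding bead-coupled RGS4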
Biofilm kill mix – mixtures killing C. albicans biofilm | C. albicans biofilm persisters + clotrimazole, fluorescence viability; primary screen in compound mixtures of four per well | inhibition, % at 7.6 µM | 120,000 tested, 0.02% active;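 active = inhibition above 30.3% in the primary screen of four-compound pools, then above 30% when the compound was retested; inconclusive = passed the primary limit but could not be retested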;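 also: compounds exposed to preformed 24 h biofilms for 48 h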
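System: C. albicans CAF4-2 wild-type biofilms; Medium: RPMI/MOPS medium, pH 7.0; Reagent: Clotrimazole, 50 µg/mL; Times: biofilm formation 24 h, compound exposure 48 h, 37 °C; Detection: 2-h Alamar Blue fluorescence, 535/590 nm excitation/emission; Evaluation: percent inhibition of biofilm viability.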
RGS7-Gao reg – regulators of human RGS7-Galphao interaction; P09471; Multiplexed bead flow cytometry, RGS7-Galphao binding; actives lie on both sides; binding response (% of control), % at 10 µM; 220,000 tested, 0.35% active; AID 1439; in the data active = binding response below about 49% or above about 150%; inconclusive = no clear call, values can overlap the other calls; inactive = in between;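 also: fluorescent Galphao held in activated GDP-AlF4 state binding bead-coupled RGS7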
RGS16-Gao HTS – modulates binding between human RGS16 and Galphao. O15492+P09471. bead-based flow cytometry RGS16-Galphao binding, fluorescence; actives lie on both sides. binding response (% of control), % at 10 µM. 220,000 tested, 0.38% active. AID 1441;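 also: Galphao activated by GDP with aluminum fluoride before binding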
Target sequence (O15492 whole entry, looked up): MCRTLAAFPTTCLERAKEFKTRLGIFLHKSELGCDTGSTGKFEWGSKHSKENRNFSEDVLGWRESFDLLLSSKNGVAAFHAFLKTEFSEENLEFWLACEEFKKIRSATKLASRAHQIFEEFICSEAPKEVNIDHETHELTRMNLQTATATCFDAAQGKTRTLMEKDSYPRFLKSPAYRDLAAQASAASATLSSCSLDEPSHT
Target sequence (P09471 whole entry, looked up): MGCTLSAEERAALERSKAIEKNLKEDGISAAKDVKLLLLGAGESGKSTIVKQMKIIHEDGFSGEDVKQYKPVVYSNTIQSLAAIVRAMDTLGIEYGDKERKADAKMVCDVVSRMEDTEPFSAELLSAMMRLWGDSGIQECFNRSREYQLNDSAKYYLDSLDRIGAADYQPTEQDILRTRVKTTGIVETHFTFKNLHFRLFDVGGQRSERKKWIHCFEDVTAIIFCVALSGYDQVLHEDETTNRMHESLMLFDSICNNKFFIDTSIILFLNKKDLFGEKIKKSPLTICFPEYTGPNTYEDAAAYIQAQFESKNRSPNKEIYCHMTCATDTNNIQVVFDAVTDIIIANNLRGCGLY
RGS-Gao – modulates binding between human RGS4 and Galphao. shares compounds with RGS16-Gao HTS. multiplexed bead flow cytometry, RGS–Galpha-o binding. RGS4–Galpha-o binding response, % at 10 µM. 1,600 tested, 99% active;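 also: fluorescently labeled Galpha-o bound to GDP with aluminium fluoride binding biotinylated RGS beads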
Target sequence (P09471 whole entry, looked up): as above
Target sequence (P49798 whole entry, looked up): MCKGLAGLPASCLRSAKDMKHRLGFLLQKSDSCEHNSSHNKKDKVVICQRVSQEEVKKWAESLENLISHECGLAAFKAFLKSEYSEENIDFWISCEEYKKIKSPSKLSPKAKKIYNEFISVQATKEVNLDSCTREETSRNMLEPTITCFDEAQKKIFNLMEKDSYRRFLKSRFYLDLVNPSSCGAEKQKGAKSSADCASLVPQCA
Biotin-avidin – interferes with biotinylated probe binding to avidin beads; shares compounds with RGS16-Gao HTS; streptavidin beads, fluorescein-biotin binding, flow cytometry; inhibition, % at 10 µM; 1,700 tested, under 10 active;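 active = inhibition above 50%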;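 also: median green fluorescence of gated singlet beads compared with DMSO control wells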
RGS8-Gao confirm – RGS8-Galphao interaction regulation, single point confirmation | 1,700 tested, 3% active | bead-based flow cytometry RGS8-Galphao binding, fluorescence; actives lie on both sides | shares compounds with RGS16-Gao HTS | binding response (% of control), % at 10 µM; in the data active = binding response below about 72% or above about 130%; inactive = in between;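 also: Galphao activated as GDP AlF4 complex before binding bead RGS8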
RGS7-Gao confirm – RGS7-Galphao interaction regulation, single point confirmation; 1,700 tested, 7.8% active; shares compounds with RGS16-Gao HTS; response (percent of control binding), % at 10 µM; bead-based flow cytometry RGS7-Galphao binding; actives lie on both sides; in the data active = response below about 75% or above about 130%; inactive = in between;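 also: fluorescent Galphao activated with GDP and aluminum fluoride binding bead-coupled RGS7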
RGS16-Gao conf – confirmation of regulators of human RGS16-Galphao interaction; shares compounds with RGS16-Gao HTS; bead-based flow cytometry, RGS16-Galphao binding; actives lie on both sides; response (% of control binding), % at 10 µM; 1,700 tested, 4% active; in the data active = response below about 74% or above about 130%; inactive = in between;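 also: Galphao activated as the GDP aluminium fluoride complex binding bead-coupled RGS16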
RGS4-Gao single – RGS4-Galphao interaction regulation, single point confirmation; 1,700 tested, 4% active; RGS4-Galphao binding, multiplexed bead flow cytometry; actives lie on both sides; AID 1840; binding response (% of control), % at 10 µM; shares compounds with RGS16-Gao HTS; in the data active = binding response below about 74% or above about 130%; inactive = in between
RGS19-Gao single – RGS19-Galphao interaction regulation, single point confirmation. response (percent of control binding), % at 10 µM. 1,700 tested, 5% active. bead-based flow cytometry RGS19-Galphao binding; actives lie on both sides. shares compounds with RGS16-Gao HTS; in the data active = response below about 50% or above about 160%; inactive = in between
Hits are given with their value; i = inactive; ? = inconclusive; nt = not tested or not shown; [ ] = dose if it differs, or a comment. Unless noted, no rule for the calls is given here.

SMILES | RGS8-Gao reg | RGS4-Gao reg | Biofilm kill mix | RGS7-Gao reg | RGS16-Gao HTS | RGS-Gao | Biotin-avidin | RGS8-Gao confirm | RGS7-Gao confirm | RGS16-Gao conf | RGS4-Gao single | RGS19-Gao single
O=C(NNc1cc(N2CCOCC2)nc(N2CCOCC2)n1)c1ccc(Cl)cc1Cl | 23 | 21 | i | 12 | 10 | nt | i | i | i | i | i | i
Cn1c(COc2ccccc2)nnc1SCC(=O)Nc1ccc(S(N)(=O)=O)cc1 | nt | nt | nt | nt | nt | nt | i | i | i | i | i | i
Cc1ccccc1C1NC(=S)NC2=C1C(=O)CCC2 (stereo unspecified) | i | i | i | i | i | nt | nt | nt | nt | nt | nt | nt
Cc1cc(C)c2c(N)c(C(=O)NC3CCCC3)sc2n1 | 142[activator] | i | i | i | i | 113 | i | i | 73 | i | i | i
O=C(Nc1nnc(-c2ccccc2Cl)o1)c1ccco1 | nt | nt | nt | nt | nt | nt | i | i | i | i | i | i
CCOC(=O)C1(CCc2ccccc2)CCN(C(=O)c2cnc(C)cn2)CC1 | i | i | i | i | i | nt | nt | nt | nt | nt | nt | nt
Oc1ccc(N2CCN(C(c3ccccn3)c3nnnn3C3CCCC3)CC2)cc1 (stereo unspecified) | i | i | i | i | i | nt | nt | nt | nt | nt | nt | nt
S=C1NCN(Cc2cccnc2)CN1c1cccc2ccccc12 | 44 | 26 | i | ? | i | nt | i | i | i | i | i | i
Cc1ccc2nc(-c3cccnc3)c(NC3CCCCC3)n2c1 | i | i | i | i | 203[activator] | 114 | i | i | i | i | i | i
Cc1ccc(S(=O)(=O)NC2(C(F)(F)F)C(=O)Nc3c2c(=O)[nH]c(=O)n3-c2ccccc2)cc1 (stereo unspecified) | i | i | i | 162[activator] | i | 113 | i | i | i | i | i | i
Cc1ncsc1CCOC(=O)C1C2CC3CC(C2)CC1C3 (stereo unspecified) | i | i | i | i | 22 | 92 | i | i | i | i | i | i
Cc1cc(NC(=O)CS(=O)(=O)Cc2ccccc2)no1 | i | i | i | ? | i | nt | nt | nt | nt | nt | nt | nt
O=C(NCc1ccco1)c1ccc(COc2ccc(Cl)cc2)cc1 | i | i | i | i | 12 | 89 | i | i | i | i | i | i
NS(=O)(=O)c1cccc(NC(=O)Cc2ccc(Cl)c(Cl)c2)c1 | 148[activator] | 156[activator] | i | 167[activator] | i | nt | i | i | i | i | i | i
Cc1nonc1C1CCCN1C(=O)c1cc(COc2ccc(F)cc2Cl)on1 (stereo unspecified) | i | i | i | i | i | nt | nt | nt | nt | nt | nt | nt
CC(C)(C)c1ccc(C(=O)NNc2cc(N3CCCCC3)nc(N3CCCCC3)n2)cc1 | 173[activator] | 842[activator] | nt | 643[activator] | 560[activator] | nt | i | i | i | i | i | i
COc1ccccc1NC(=O)CN1CCN(CC(=O)Nc2ccc3c(c2)OCO3)CC1 | 142[activator] | i | nt | i | i | 119 | nt | nt | nt | nt | nt | nt
O/N=C/c1ccc(OCc2ccccc2)c(Br)c1 | i | i | i | i | 3.0 | 84 | i | i | i | i | i | i
O=C(NCCC1=CCCCC1)c1ccc(Cl)cc1 | i | i | i | i | i | nt | nt | nt | nt | nt | nt | nt
CCN(CC)S(=O)(=O)c1cc(C(=O)Nc2nncs2)c(Cl)cc1Cl | i | i | nt | nt | i | nt | i | i | i | i | i | i
COc1ccc(NC(=O)CN2CCN(CC(=O)Nc3ccc4c(c3)OCO4)CC2)cc1 | i | i | nt | i | i | nt | nt | nt | nt | nt | nt | nt
Cc1ccc(S(=O)(=O)NCC2CCC(C(=O)NCc3ccc4c(c3)OCO4)CC2)cc1 (stereo unspecified) | nt | i | nt | nt | i | nt | i | i | i | i | i | i
COc1ccc(Nc2nc3[nH]c(=O)cc(O)c3s2)cc1 | 16 | 23 | i | 21 | 12 | nt | i | i | i | i | i | i
CCOc1ccc(NC(=O)CC2C(=O)N(c3ccccc3)C(=O)N2Cc2ccccn2)cc1 (stereo unspecified) | 144.1[activator] | i | nt | i | i | 135.3 | i | i | i | i | i | i
Cc1cc(C)cc(C(=O)NCC(=O)OCc2c(C)noc2C)c1 | 15 | 16 | i | -0.1 | 1.9 | nt | i | i | i | i | i | i
SMILES | RGS8-Gao reg | RGS4-Gao reg | Biofilm kill mix | RGS7-Gao reg | RGS16-Gao HTS | RGS-Gao | Biotin-avidin | RGS8-Gao confirm | RGS7-Gao confirm | RGS16-Gao conf | RGS4-Gao single | RGS19-Gao single
CCOc1ccc(-c2nnc(-c3ccccc3)o2)cc1 | i | i | i | i | i | nt | nt | nt | nt | nt | nt | nt
CCOc1ccc(-c2nnc(-c3ccc(OC)cc3)o2)cc1 | 14 | 24 | i | 18 | 11 | nt | i | i | i | i | i | i
O=C(CNC(=O)/C(=C\c1ccccc1)NC(=O)c1ccc(Br)cc1)OCc1ccccc1 | i | i | nt | i | i | nt | nt | nt | nt | nt | nt | nt
O=C(COC(=O)c1ccc(S(=O)(=O)Nc2ccccc2)cc1)NCCC1=CCCCC1 | i | i | i | i | i | nt | nt | nt | nt | nt | nt | nt
C=C1c2ccccc2NC(=S)N1Cc1ccc2c(c1)OCO2 | i | i | i | i | i | nt | nt | nt | nt | nt | nt | nt
CC(=O)COC(=O)CNC(=O)c1ccc(Br)cc1 | 167[activator] | i | nt | i | nt | 138 | nt | nt | nt | nt | nt | nt
Cc1ccc(SCc2nc3ncccn3c2Br)cc1 | nt | nt | i | nt | nt | nt | i | i | i | i | i | i
CCn1nnc(NC(=O)CSc2ccc(Cl)cc2)n1 | nt | nt | nt | nt | nt | nt | i | i | i | i | i | i
O=C(CCC1CCCCC1)Nc1ccc(C(=O)c2ccncc2)cc1 | i | i | i | i | i | nt | nt | nt | nt | nt | nt | nt
CC(C)OC(=O)c1c(NC(=O)Cn2cnc([N+](=O)[O-])n2)sc2c1CCCC2 | nt | nt | nt | nt | nt | nt | i | i | i | i | i | i
COc1ccccc1C(=O)NN1C(=O)/C(=C/c2cccn2C)SC1=S | nt | nt | i | nt | nt | nt | i | i | i | i | i | i
CCCS(=O)(=O)N1CCCC(C(=O)NCCCN2CCN(c3cccc(Cl)c3)CC2)C1 (stereo unspecified) | 146[activator] | 295[activator] | nt | 234[activator] | i | nt | i | i | i | i | i | i
Cc1ccc(/C=N/N=C2/NC(=O)CS2)o1 | i | i | i | i | i | nt | nt | nt | nt | nt | nt | nt
CC(=O)N1CCN(c2ccc(NCc3cccs3)cc2)CC1 | 46 | 50 | nt | 40 | i | nt | i | i | i | i | i | i
O=[N+]([O-])c1ccc2c(c1)N([O-])C1(CCCCC1)[N+]2=O | 35 | i | i | ? | i | 91 | nt | nt | nt | nt | nt | nt
COc1ccccc1NC(=O)c1ccc(NC(=O)CSc2ncn[nH]2)cc1 | i | i | i | i | i | nt | nt | nt | nt | nt | nt | nt
O=C(NC1CCCCC1)c1ccc(N2CCCC2=O)cc1 | i | i | nt | i | 211[activator] | 108 | nt | nt | nt | nt | nt | nt

Screens as filed in PubChem BioAssay.
